In ChEMBL document CHEMBL2401705, “Discovery of triazines as potent, selective and orally active PDE4 inhibitors” (Bioorg Med Chem Lett, 2013):
pIC50: −log10 of the molar value. In brackets after ≈: the same amount, converted by molar mass. One block for each compound: values may come before it.

Legend:
[1] = target: 3',5'-cyclic-AMP phosphodiesterase 4A (Homo sapiens, UniProt P27815); assay: Inhibition of human full length PDE4A4 expressed in baculovirus infected sf21 cells
[2] = target: High affinity 3',5'-cyclic-AMP phosphodiesterase 7A (Homo sapiens, UniProt Q13946); assay: Inhibition of human full length PDE7A1 expressed in baculovirus infected sf21 cells
[3] = Intrinsic clearance in rat liver microsomes; type: ADME, Microsome; conditions: read-out: CLH
[4] = Aqueous solubility of the compound at pH 7.4; conditions: buffer
[5] = target: cAMP and cAMP-inhibited cGMP 3',5'-cyclic phosphodiesterase 10A (Homo sapiens, UniProt Q9Y233); assay: Inhibition of human recombinant PDE10A
[6] = Oral bioavailability in rat; type: ADME, organism-based; conditions: in vivo
Cytochrome P450 1A2 = Cytochrome P450 1A2 (Homo sapiens, UniProt P05177); assay: Inhibition of CYP1A2 (unknown origin); type: ADME
Cytochrome P450 2C19 = Cytochrome P450 2C19 (Homo sapiens, UniProt P33261); assay: Inhibition of CYP2C19 (unknown origin); type: ADME
[7] = target: Dual specificity calcium/calmodulin-dependent 3',5'-cyclic nucleotide phosphodiesterase 1B (Homo sapiens, UniProt Q01064); assay: Inhibition of human recombinant PDE1B
[8] = Inhibition of bovine retina PDE6; set-up: species or system Bos taurus
[9] = target: cGMP-inhibited 3',5'-cyclic phosphodiesterase 3A (Homo sapiens, UniProt Q14432); assay: Inhibition of human recombinant PDE3A
hERG (KCNH2) = hERG (KCNH2) (Homo sapiens, UniProt Q12809); assay: Inhibition of human ERG at 10 uM
In short: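 hERG measured in a binding assay, reported as percent inhibition at 10 µM.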

Cytochrome P450 2C9 = Cytochrome P450 2C9 (Homo sapiens, UniProt P11712); assay: Inhibition of CYP2C9 (unknown origin); type: ADME
Mustela putorius furo [10] = assay: Toxicity in po dosed ferret assessed as first emetic dose by measuring occurrence of vomiting episode after 6 hrs; type: organism-based; conditions: in vivo
In short: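 Ferrets were given oral doses and watched for 6 h after administration for a vomiting episode; the first emetic dose was reported in mg/kg.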

PBMC = assay: Inhibition of TNFalpha production in human PBMC; type: functional, cell-based
Cytochrome P450 2A6 = Cytochrome P450 2A6 (Homo sapiens, UniProt P11509); assay: Inhibition of CYP2A6 (unknown origin); type: ADME
Cytochrome P450 2D6 = Cytochrome P450 2D6 (Homo sapiens, UniProt P10635); assay: Inhibition of CYP2D6 (unknown origin); type: ADME
[11] = Volume of distribution in rat at 3 mg/kg; type: ADME, organism-based; set-up: dose 3 mg/kg; conditions: in vivo
[12] = Clearance in rat at 3 mg/kg, iv; type: ADME, organism-based; set-up: dose 3 mg/kg, route intravenous; conditions: in vivo
Blood = assay: Inhibition of TNFalpha production in human whole blood; type: functional, tissue-based
Cytochrome P450 1A1 = Cytochrome P450 1A1 (Homo sapiens, UniProt P04798); assay: Inhibition of CYP1A1 (unknown origin); type: ADME
[13] = target: cGMP-specific 3',5'-cyclic phosphodiesterase (Homo sapiens, UniProt O76074); assay: Inhibition of human recombinant PDE5A
[14] = target: High affinity cAMP-specific and IBMX-insensitive 3',5'-cyclic phosphodiesterase 8A (Homo sapiens, UniProt O60658); assay: Inhibition of human recombinant PDE8A
[15] = target: Dual 3',5'-cyclic-AMP and -GMP phosphodiesterase 11A (Homo sapiens, UniProt Q9HCR9); assay: Inhibition of human recombinant PDE11A
[16] = Intrinsic clearance in human liver microsomes; type: ADME, Microsome; conditions: read-out: CLH
[17] = Inhibition of CYP3A4B (unknown origin); type: ADME, Homo sapiens
[18] = Inhibition of CYP3A4Q (unknown origin); type: ADME, Homo sapiens
[19] = target: cGMP-dependent 3',5'-cyclic phosphodiesterase (Homo sapiens, UniProt O00408); assay: Inhibition of human recombinant PDE2A
[20] = Cmax in rat at 3 mg/kg, po; type: ADME, organism-based; set-up: dose 3 mg/kg, route oral; conditions: in vivo
[21] = target: High affinity cGMP-specific 3',5'-cyclic phosphodiesterase 9A (Homo sapiens, UniProt O76083); assay: Inhibition of human recombinant PDE9A
[22] = Intrinsic clearance in dog liver microsomes; type: ADME, Canis lupus familiaris, Microsome; conditions: read-out: CLH
Mustela putorius furo [23] = assay: Inhibition of LPS-induced neutrophilia in ferret COPD model BAL-fluid at 0.01 mg/kg, po; type: functional
In short: (§1)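 Ferrets challenged by LPS inhalation, with compound given orally. Read-out is the change in neutrophil count in bronchoalveolar lavage fluid, expressed as percentage inhibition.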

Mustela putorius furo [24] = assay: Inhibition of LPS-induced neutrophilia in ferret COPD model BAL-fluid at 0.1 mg/kg, po; type: functional; in short: as §1
[25] = target: 3',5'-cyclic-AMP phosphodiesterase 4B (Homo sapiens, UniProt Q07343); assay: Inhibition of full length PDE4B1 (unknown origin)
[26] = target: 3',5'-cyclic-AMP phosphodiesterase 4D (Rattus norvegicus, UniProt P14270); assay: Inhibition of rat PDE4D3
[27] = Half life in rat at 3 mg/kg, iv; type: ADME, organism-based; set-up: dose 3 mg/kg, route intravenous; conditions: in vivo
serum albumin = serum albumin (Homo sapiens, UniProt P02768); assay: Binding affinity to human serum albumin; type: ADME; conditions: read-out: PB (converted)
[28] = Inhibition of CYP3A4D (unknown origin); type: ADME, Homo sapiens
Rattus norvegicus = assay: Inhibition of LPS-induced neutrophil accumulation in rat lung at 0.1 mg/kg, po; type: functional
Phosphodiesterase 4 = Phosphodiesterase 4 (Homo sapiens, UniProt P27815+Q08499+Q07343+Q08493); assay: Inhibition of PDE4 (unknown origin); type: protein assay

Chain of High affinity 3',5'-cyclic-AMP phosphodiesterase 7A (Q13946 whole entry): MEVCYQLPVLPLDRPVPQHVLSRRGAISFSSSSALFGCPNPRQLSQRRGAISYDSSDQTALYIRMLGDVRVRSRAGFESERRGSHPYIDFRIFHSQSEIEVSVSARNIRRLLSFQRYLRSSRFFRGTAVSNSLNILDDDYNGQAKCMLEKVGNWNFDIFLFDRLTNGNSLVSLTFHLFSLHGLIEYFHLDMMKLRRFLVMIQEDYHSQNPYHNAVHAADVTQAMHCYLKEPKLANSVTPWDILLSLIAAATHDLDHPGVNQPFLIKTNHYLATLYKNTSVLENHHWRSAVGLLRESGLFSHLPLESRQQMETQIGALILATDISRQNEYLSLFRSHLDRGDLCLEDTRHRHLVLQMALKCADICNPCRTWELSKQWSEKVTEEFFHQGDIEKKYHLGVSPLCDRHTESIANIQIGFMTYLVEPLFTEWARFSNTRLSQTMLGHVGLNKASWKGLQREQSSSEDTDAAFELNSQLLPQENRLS
Chain of 3',5'-cyclic-AMP phosphodiesterase 4A (P27815 whole entry): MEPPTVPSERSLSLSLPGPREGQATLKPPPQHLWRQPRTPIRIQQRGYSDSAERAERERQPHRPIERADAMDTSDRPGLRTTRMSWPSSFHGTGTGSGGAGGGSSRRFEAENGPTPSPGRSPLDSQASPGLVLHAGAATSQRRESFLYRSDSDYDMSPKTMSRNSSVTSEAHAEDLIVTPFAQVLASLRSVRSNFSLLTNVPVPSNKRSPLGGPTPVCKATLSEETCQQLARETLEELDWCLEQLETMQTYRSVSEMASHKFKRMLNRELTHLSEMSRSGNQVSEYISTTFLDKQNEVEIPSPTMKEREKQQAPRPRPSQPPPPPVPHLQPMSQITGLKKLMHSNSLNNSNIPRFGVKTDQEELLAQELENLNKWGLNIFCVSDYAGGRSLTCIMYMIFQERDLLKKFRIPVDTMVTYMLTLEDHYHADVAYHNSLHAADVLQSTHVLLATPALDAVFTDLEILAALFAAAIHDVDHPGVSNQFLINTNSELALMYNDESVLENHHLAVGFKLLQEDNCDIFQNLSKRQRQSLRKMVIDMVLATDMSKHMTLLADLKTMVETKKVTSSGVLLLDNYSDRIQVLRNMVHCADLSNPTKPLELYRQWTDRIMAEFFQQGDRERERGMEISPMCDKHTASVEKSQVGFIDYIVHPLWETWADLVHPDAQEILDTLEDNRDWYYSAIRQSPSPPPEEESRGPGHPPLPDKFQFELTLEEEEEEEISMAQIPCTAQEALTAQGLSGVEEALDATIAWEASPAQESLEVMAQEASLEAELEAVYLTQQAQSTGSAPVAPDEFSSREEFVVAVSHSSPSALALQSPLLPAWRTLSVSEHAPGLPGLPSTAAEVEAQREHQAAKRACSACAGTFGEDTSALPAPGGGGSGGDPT
Chain of serum albumin (P02768 whole entry): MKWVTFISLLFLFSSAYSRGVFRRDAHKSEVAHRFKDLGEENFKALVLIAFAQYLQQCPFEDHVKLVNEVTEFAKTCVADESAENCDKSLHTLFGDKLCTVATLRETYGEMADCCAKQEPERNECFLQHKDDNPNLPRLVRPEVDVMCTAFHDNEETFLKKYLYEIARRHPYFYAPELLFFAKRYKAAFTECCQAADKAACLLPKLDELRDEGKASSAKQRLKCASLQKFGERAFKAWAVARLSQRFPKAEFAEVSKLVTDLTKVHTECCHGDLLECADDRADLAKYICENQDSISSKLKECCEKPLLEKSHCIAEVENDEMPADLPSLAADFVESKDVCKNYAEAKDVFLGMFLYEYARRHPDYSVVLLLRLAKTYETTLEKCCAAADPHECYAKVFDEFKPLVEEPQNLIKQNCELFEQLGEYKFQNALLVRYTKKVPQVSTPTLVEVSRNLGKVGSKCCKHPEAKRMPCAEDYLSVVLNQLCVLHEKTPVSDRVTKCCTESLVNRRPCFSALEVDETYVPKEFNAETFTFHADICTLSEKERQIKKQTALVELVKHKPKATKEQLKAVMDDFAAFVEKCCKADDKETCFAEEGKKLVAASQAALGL
Chain of cGMP-inhibited 3',5'-cyclic phosphodiesterase 3A (Q14432 whole entry): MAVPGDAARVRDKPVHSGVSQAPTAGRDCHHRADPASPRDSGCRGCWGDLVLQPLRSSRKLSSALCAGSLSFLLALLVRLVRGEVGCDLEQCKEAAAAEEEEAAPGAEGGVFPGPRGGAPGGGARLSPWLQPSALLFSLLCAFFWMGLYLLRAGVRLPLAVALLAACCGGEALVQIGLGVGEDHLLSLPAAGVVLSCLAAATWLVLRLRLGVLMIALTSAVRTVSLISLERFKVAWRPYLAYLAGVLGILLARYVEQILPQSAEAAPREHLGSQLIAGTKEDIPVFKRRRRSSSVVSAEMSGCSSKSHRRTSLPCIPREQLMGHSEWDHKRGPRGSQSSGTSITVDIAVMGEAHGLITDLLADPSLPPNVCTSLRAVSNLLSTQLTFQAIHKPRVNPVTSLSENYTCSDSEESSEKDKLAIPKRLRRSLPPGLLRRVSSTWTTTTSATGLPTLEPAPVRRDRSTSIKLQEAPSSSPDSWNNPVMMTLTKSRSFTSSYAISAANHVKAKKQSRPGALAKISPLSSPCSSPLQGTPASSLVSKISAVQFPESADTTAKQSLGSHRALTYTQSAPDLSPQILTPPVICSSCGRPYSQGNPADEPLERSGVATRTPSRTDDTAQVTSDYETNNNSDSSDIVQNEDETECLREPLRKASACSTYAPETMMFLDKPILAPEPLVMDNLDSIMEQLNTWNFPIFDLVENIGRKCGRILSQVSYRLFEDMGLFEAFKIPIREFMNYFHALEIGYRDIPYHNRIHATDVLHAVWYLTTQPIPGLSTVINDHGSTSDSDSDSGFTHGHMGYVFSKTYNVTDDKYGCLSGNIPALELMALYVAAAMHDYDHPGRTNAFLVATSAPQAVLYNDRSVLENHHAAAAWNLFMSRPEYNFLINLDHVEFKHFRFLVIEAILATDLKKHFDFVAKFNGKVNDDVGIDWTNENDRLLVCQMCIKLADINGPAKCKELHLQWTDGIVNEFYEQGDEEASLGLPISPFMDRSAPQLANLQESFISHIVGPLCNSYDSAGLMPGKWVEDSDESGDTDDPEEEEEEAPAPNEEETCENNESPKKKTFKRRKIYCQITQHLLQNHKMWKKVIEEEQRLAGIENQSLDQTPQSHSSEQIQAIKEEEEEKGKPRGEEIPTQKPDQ
Chain of cGMP-dependent 3',5'-cyclic phosphodiesterase (O00408 whole entry): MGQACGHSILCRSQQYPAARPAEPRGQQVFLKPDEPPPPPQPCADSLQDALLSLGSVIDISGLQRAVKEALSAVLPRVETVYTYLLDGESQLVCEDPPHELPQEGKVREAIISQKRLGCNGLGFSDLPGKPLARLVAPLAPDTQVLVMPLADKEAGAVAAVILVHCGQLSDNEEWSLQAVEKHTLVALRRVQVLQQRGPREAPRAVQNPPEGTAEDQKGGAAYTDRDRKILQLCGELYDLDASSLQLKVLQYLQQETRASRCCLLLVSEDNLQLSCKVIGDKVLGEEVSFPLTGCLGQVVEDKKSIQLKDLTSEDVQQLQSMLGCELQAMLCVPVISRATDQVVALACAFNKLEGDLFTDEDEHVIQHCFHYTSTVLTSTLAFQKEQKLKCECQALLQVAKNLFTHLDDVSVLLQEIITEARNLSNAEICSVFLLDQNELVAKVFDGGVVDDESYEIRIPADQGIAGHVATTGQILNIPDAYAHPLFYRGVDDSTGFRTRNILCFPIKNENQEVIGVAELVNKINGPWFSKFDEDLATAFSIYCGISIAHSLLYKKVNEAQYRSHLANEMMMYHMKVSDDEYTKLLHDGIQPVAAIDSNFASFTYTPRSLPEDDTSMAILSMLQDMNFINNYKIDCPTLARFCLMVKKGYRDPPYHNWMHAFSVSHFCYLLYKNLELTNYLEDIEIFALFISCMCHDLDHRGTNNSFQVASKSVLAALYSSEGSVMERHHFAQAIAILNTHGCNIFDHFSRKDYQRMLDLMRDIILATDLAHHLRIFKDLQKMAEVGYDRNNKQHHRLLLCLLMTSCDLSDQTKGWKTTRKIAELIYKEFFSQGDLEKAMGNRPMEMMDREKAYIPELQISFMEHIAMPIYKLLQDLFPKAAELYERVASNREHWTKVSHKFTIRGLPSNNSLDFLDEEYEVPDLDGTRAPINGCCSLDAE
Chain of High affinity cAMP-specific and IBMX-insensitive 3',5'-cyclic phosphodiesterase 8A (O60658 whole entry): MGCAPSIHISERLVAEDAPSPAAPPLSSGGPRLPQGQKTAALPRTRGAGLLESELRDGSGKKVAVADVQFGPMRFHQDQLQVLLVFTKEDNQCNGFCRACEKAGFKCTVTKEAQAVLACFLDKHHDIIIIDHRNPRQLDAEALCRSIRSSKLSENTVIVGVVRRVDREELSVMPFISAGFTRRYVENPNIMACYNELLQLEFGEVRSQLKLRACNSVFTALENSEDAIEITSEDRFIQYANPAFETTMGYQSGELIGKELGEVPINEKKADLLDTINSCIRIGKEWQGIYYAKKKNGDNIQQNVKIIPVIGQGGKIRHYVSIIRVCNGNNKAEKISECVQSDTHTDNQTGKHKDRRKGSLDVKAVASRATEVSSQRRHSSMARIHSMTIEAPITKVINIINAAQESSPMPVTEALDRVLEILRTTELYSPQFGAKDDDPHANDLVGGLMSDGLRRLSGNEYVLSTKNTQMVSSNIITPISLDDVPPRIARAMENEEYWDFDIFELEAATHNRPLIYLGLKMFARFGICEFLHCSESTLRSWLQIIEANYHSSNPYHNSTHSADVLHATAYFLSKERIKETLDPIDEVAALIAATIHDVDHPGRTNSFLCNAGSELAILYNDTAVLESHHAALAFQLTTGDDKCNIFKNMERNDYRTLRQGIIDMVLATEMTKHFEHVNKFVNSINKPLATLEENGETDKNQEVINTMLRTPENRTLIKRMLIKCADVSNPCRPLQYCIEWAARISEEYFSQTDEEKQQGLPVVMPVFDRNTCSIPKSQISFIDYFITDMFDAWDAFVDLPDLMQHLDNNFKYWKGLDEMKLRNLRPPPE

pIC50 [1]: 6.83
Compound: C#CC1(Nc2nc(Cl)nc(NC)n2)CCCCC1

pIC50 [1]: 7.36
Compound: CNc1nc(Cl)nc(NC2(C#N)CCCCCC2)n1

pIC50 [1]: 6.78
Compound: CONc1nc(Cl)nc(NC2(C#N)CCCCC2)n1

CLint scaled [3]: 276 mL/min/kg
solubility [4]: 9 µg/mL (≈ 28.7 µM)
pIC50 [1]: 9.38
Compound: CNc1nc(NC2(C#N)CCCCCC2)nc(-n2cncn2)n1

pIC50 [1]: 6.90
Compound: N#CC1(Nc2nc(Cl)nc(NC3CC3)n2)CCCCC1

CLint scaled [3]: 43 mL/min/kg
solubility [4]: 165 µg/mL (≈ 578 µM)
pIC50 [1]: 8.85
Compound: CNc1nc(NC2(C#N)CCCC2)nc(-n2cncn2)n1

pIC50 [1]: 6.25
Compound: CN(c1nc(N)nc(Cl)n1)C1(C#N)CCCCC1

pIC50 [1]: 7.27
Compound: CNc1nc(Cl)nc(NC2(C#N)CCCC2)n1

Further lines, the compound ahead of its results:

Compound: CNc1nc(NC2CCCC2)nc(NC2(C#N)CCCCC2)n1
pIC50 [2]: < 5.30
pIC50 [1]: 7.23

Compound: CNc1nc(NC2(C#N)CCCCC2)nc(-n2cnc(C)n2)n1
pIC50 [2]: < 5.30
CLint scaled [3]: > 276 mL/min/kg
pIC50 [1]: 9.00

Compound: CCC(C#N)(CC)Nc1nc(NC)nc(-n2cncn2)n1
pIC50 [5]: < 6.00
bioavailability [6]: 41%
pIC50 (Cytochrome P450 1A2): < 5.00
pIC50 (Cytochrome P450 2C19): < 5.00
pIC50 [7]: < 6.00
pIC50 [8]: < 6.00
pIC50 [9]: < 6.00
inhibition at 10 µM (hERG (KCNH2)): 6%
pIC50 (Cytochrome P450 2C9): < 5.00
Activity (Mustela putorius furo [10]): 3 mg/kg
pIC50 (PBMC): 7.66
pIC50 (Cytochrome P450 2A6): < 5.00
pIC50 (Cytochrome P450 2D6): < 5.00
Vd [11]: 0.5 L/kg
clearance [12]: 3.3 mL/min/kg
pIC50 (Blood): 7.26
CLint scaled [3]: 26 mL/min/kg
pIC50 (Cytochrome P450 1A1): < 5.00
solubility [4]: 165 µg/mL (≈ 574 µM)
pIC50 [13]: < 6.00
pIC50 [14]: < 6.00
pIC50 [15]: < 6.00
CLint scaled [16]: < 1 mL/min/kg
pIC50 [17]: < 5.00
pIC50 [18]: < 5.00
pIC50 [19]: < 6.00
Cmax [20]: 669 ng/mL
pIC50 [1]: 9.09
pIC50 [21]: < 6.00
CLint scaled [22]: < 1 mL/min/kg
inhibition in vivo at 0.01 mg/kg (Mustela putorius furo [23]): 33%
inhibition in vivo at 0.1 mg/kg (Mustela putorius furo [24]): 66%
pIC50 [25]: 9.06
pIC50 [26]: 8.93
half-life [27]: 1.7 h
fraction unbound (serum albumin): 0.49
pIC50 [28]: < 5.00
inhibition in vivo at 0.1 mg/kg (Rattus norvegicus): 41%

Compound: CNc1nc(Cl)nc(NC(C)(C)C)n1
pIC50 [1]: 6.61

Compound: CNc1nc(NC2(C#N)CCCCC2)nc(N2CCCC2)n1
pIC50 [2]: < 5.30
CLint scaled [3]: > 276 mL/min/kg
pIC50 [1]: 7.42

Compound: O=C(Nc1c(Cl)cncc1Cl)c1ccc(OC(F)F)c(OCC2CC2)c1 [ROFLUMILAST]
Activity (Mustela putorius furo [10]): 1 mg/kg
solubility [4]: 1.3 µg/mL (≈ 3.22 µM)
inhibition in vivo at 0.01 mg/kg (Mustela putorius furo [23]): 65%
fraction unbound (serum albumin): 0.03

Compound: CCC(C)(C#N)Nc1nc(NC)nc(-n2cncn2)n1 (racemic)
CLint scaled [3]: 32 mL/min/kg
solubility [4]: 50 µg/mL (≈ 183 µM)
pIC50 [1]: 8.62

Compound: CNc1nc(NC2(C#N)CCCC(C)C2)nc(-n2cncn2)n1 (mixture of isomers)
CLint scaled [3]: 96 mL/min/kg
pIC50 [1]: 9.70

Compound: CCC(C)(CC)Nc1nc(Cl)nc(NC)n1
pIC50 [1]: 6.81

Compound: CNc1nc(Cl)nc(NC2(C#N)CCCCC2)n1
pIC50 [2]: 5.97
CLint scaled [3]: 867 mL/min/kg
pIC50 [1]: 7.40

Compound: CNc1nc(NC2(C#N)CCCCC2)nc(-n2cnc(C#N)n2)n1
pIC50 [2]: < 5.30
CLint scaled [3]: 210 mL/min/kg
pIC50 [1]: 8.31

Compound: O=S1(=O)CCN(c2nc(NC3CC3)nc(C3CC3)n2)C1
IC50 (Phosphodiesterase 4): 140 nM

Compound: CCCC(C#N)(CC)Nc1nc(NC)nc(-n2cncn2)n1 (racemic)
CLint scaled [3]: 29 mL/min/kg
solubility [4]: 76 µg/mL (≈ 252 µM)
pIC50 [1]: 8.96

Compound: CNc1nc(NC2(C#N)CCCCC2)nc(-n2cnc3ccccc32)n1
pIC50 [2]: < 6.00
pIC50 [1]: 7.92

Compound: CCCC(C#N)(CCC)Nc1nc(NC)nc(-n2cncn2)n1
CLint scaled [3]: 32 mL/min/kg
pIC50 [1]: 8.19
